Results taken from ChEMBL document CHEMBL1142429, “Identification of ACE pharmacophore in the phosphonopeptide metabolite K-26” (Bioorg Med Chem Lett, 2008).

experiment: Inhibition of ACE
Outline: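 Enzyme source: rabbit lung acetone powder, extracted by soaking in 100 mM borate buffer, then ultracentrifuged. Extract preincubated 5 min with a range of inhibitor concentrations. Reaction started with a 1 mM solution of chromogenic substrate FAPGG. Initial hydrolysis rate followed continuously as absorbance change at 340 nm over time. IC50 from triplicate measurements fitted to a sigmoidal dose-response curve. Captopril run in parallel as benchmark.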

With CC[C@@H](C)[C@H](NC(C)=O)C(=O)N[C@@H](Cc1ccc(O)cc1)C(=O)N[C@@H](Cc1ccc(O)cc1)C(=O)O as the compound, how does the IC50 read?
The IC50 was 21 µM.

For CC[C@@H](C)[C@H](NC(C)=O)C(=O)N[C@@H](Cc1ccc(O)cc1)C(=O)N[C@H](Cc1ccc(O)cc1)P(=O)(O)O, which IC50 is on record?
Its IC50 is 0.139 µM.

With CCOP(=O)(OCC)[C@H](Cc1ccc(O)cc1)NC(=O)[C@H](Cc1ccc(O)cc1)NC(=O)[C@@H](NC(C)=O)[C@H](C)CC as the compound, how does the IC50 read?
The IC50 was 383 µM.

For C[C@H](CS)C(=O)N1CCC[C@H]1C(=O)O [CAPTOPRIL], which IC50 is on record?
The IC50 was 0.0077 µM.

Which IC50 does the source give for CC[C@@H](C)[C@H](N)C(=O)N[C@@H](Cc1ccc(O)cc1)C(=O)N[C@@H](Cc1ccc(O)cc1)P(=O)(O)O here?
Its IC50 is 0.234 µM.

For CC[C@@H](C)[C@H](N)C(=O)N[C@@H](Cc1ccc(O)cc1)C(=O)N[C@@H](Cc1ccc(O)cc1)C(=O)O, which IC50 is on record?
Its IC50 is 236 µM.

With CC[C@@H](C)[C@H](N)C(=O)N[C@@H](Cc1ccc(O)cc1)C(=O)N[C@H](Cc1ccc(O)cc1)P(=O)(O)O as the compound, how does the IC50 read?
Its IC50 is 54.6 µM.

Which IC50 does the source give for CC[C@@H](C)[C@H](NC(C)=O)C(=O)N[C@@H](Cc1ccc(O)cc1)C(=O)N[C@@H](Cc1ccc(O)cc1)P(=O)(O)O here?
The IC50 was 0.0144 µM.

With CC[C@@H](C)[C@H](N)C(=O)N[C@@H](Cc1ccc(O)cc1)C(=O)N[C@H](Cc1ccc(O)cc1)C(=O)O as the compound, how does the IC50 read?
The IC50 was over 1000 µM.

For CC[C@@H](C)[C@H](NC(C)=O)C(=O)N[C@@H](Cc1ccc(O)cc1)C(=O)N[C@H](Cc1ccc(O)cc1)C(=O)O, which IC50 is on record?
Its IC50 is 2000 µM.
